23 compounds from ChEMBL document CHEMBL1944507, “Structure-activity relationships for amide-, carbamate-, and urea-linked analogues of the tuberculosis drug (6S)-2-nitro-6-{[4-(trifluoromethoxy)benzyl]oxy}-6,7-dihydro-5H-imidazo[2,1-b][1,3]oxazine (PA-824)” (J Med Chem, 2012) can be followed below.

Structures are written as SMILES. In brackets after ≈: the same amount, converted by molar mass. Where only a bound is given, the exact number is not on record here.

Format in all cases: functional
The subject of test [1] is Mycobacterium tuberculosis. The test can be described thus: Antimicrobial activity against Mycobacterium tuberculosis H37Rv ATCC 27294 harboring pFCA-lux AB gene measured under anaerobic condition after 11 days by luminescence analysis. The settings on record: H37Rv ATCC 27294, 264 h. Put shortly: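 LORA: luminescence-based low-oxygen-recovery assay on nonreplicating M. tb, 11-day anaerobic exposure. MIC is the mean of at least two independent determinations ± SD.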

For test [2], the system named is Mycobacterium tuberculosis. The test can be described thus: Antimicrobial activity against Mycobacterium tuberculosis H37Rv ATCC 27294 harboring pFCA-lux AB gene measured under aerobic condition after 8 days by luminescence analysis. The settings on record: H37Rv ATCC 27294, 192 h. Summed up:
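MABA: replicating M. tb H37Rv exposed to compound aerobically for 8 days. […] Mean of at least two independent determinations ± SD.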

Test [3] deals with Mycobacterium tuberculosis. Put plainly: Ratio of MIC for PA-824 to compound MIC for Mycobacterium tuberculosis H37Rv ATCC 27294 harboring pFCA-lux AB gene measured under aerobic condition after 8 days by luminescence analysis.

By MIC is commonly meant the least concentration at which growth counts as inhibited. High values mean a need for much substance, low ones inhibition by little substance.

As to `O=C(N[C@@H]1COc2nc([N+](=O)[O-])cn2C1)c1ccccc1OC(F)(F)F`, the MIC in test [1] was more than 64 µM; in test [2], 27 µM (≈ 10.1 µg/mL).

Turning to `O=C(N[C@@H]1COc2nc([N+](=O)[O-])cn2C1)c1cccc(OC(F)(F)F)c1`, the MIC in test [1] is more than 64 µM; in test [2], 4.9 µM (≈ 1.82 µg/mL).

`CN(C(=O)c1ccccc1OC(F)(F)F)[C@@H]1COc2nc([N+](=O)[O-])cn2C1`: the minimum inhibitory concentration (MIC) is more than 64 µM in test [1] and 45 µM (≈ 17.4 µg/mL) in test [2].

For the compound `CN(C(=O)c1cccc(OC(F)(F)F)c1)[C@@H]1COc2nc([N+](=O)[O-])cn2C1`, the MIC is more than 64 µM in test [1] and 24 µM (≈ 9.27 µg/mL) in test [2].

`CN(C(=O)c1ccc(OC(F)(F)F)cc1)[C@@H]1COc2nc([N+](=O)[O-])cn2C1`: the minimal inhibitory concentration (MIC) was more than 64 µM in test [1] and 22 µM (≈ 8.5 µg/mL) in test [2].

As to `O=[N+]([O-])c1cn2c(n1)OC[C@@H](NS(=O)(=O)c1ccccc1OC(F)(F)F)C2`, the MIC in test [1] and in test [2] was more than 64 µM in each case.

With `O=[N+]([O-])c1cn2c(n1)OC[C@@H](NS(=O)(=O)c1cccc(OC(F)(F)F)c1)C2`, the MIC in test [1] and in test [2] was more than 64 µM in each case.

Turning to `O=[N+]([O-])c1cn2c(n1)OC[C@@H](NS(=O)(=O)c1ccc(OC(F)(F)F)cc1)C2`, the minimum inhibitory concentration (MIC) was more than 64 µM in test [1] and 9.7 µM (≈ 3.96 µg/mL) in test [2].

For `CN([C@@H]1COc2nc([N+](=O)[O-])cn2C1)S(=O)(=O)c1ccccc1OC(F)(F)F`, the MIC is 45 µM (≈ 19 µg/mL) in test [1] and 20 µM (≈ 8.45 µg/mL) in test [2].

As to `CN([C@@H]1COc2nc([N+](=O)[O-])cn2C1)S(=O)(=O)c1cccc(OC(F)(F)F)c1`, the minimum inhibitory concentration (MIC) in test [1] is 64 µM (≈ 27 µg/mL); in test [2] it was 12 µM (≈ 5.07 µg/mL).

`CN([C@@H]1COc2nc([N+](=O)[O-])cn2C1)S(=O)(=O)c1ccc(OC(F)(F)F)cc1`: the MIC in test [1] was 22 µM (≈ 9.29 µg/mL); in test [2], 0.53 µM (≈ 0.224 µg/mL).

`O=C(Cc1ccc(OC(F)(F)F)cc1)N[C@@H]1COc2nc([N+](=O)[O-])cn2C1`: the minimum inhibitory concentration (MIC) was found to be 21 µM (≈ 8.11 µg/mL) in test [1] and 0.27 µM (≈ 0.104 µg/mL) in test [2].

Turning to `O=C(CN[C@@H]1COc2nc([N+](=O)[O-])cn2C1)c1ccc(OC(F)(F)F)cc1`, the minimal inhibitory concentration (MIC) is more than 64 µM in test [1] and 7.6 µM (≈ 2.94 µg/mL) in test [2].

With `O=C(Nc1ccc(-c2ccc(C(F)(F)F)nc2)cc1)N[C@@H]1COc2nc([N+](=O)[O-])cn2C1`, the MIC in test [1] worked out at 17 µM (≈ 7.62 µg/mL); in test [2], 0.17 µM (≈ 0.0762 µg/mL).

For the compound `O=C(Nc1ccc(-c2ccc(F)nc2)cc1)N[C@@H]1COc2nc([N+](=O)[O-])cn2C1`, the results for the MIC in test [1] and in test [2] were 11 µM (≈ 4.38 µg/mL) and 0.24 µM (≈ 0.0956 µg/mL), respectively.

For the compound `O=C(Nc1ccc(-c2ccnc(C(F)(F)F)c2)cc1)N[C@@H]1COc2nc([N+](=O)[O-])cn2C1`, the MIC in test [1] is 13 µM (≈ 5.83 µg/mL); in test [2] it was 0.36 µM (≈ 0.161 µg/mL).

Regarding `O=C(NCc1ccc(-c2ccc(C(F)(F)F)cc2)cc1)N[C@@H]1COc2nc([N+](=O)[O-])cn2C1`, the MIC in test [1] is more than 32 µM; in test [2], 0.32 µM (≈ 0.148 µg/mL).

As to `O=C(NCc1ccc(-c2ccc(F)cc2)cc1)N[C@@H]1COc2nc([N+](=O)[O-])cn2C1`, the MIC worked out at 26 µM (≈ 10.7 µg/mL) in test [1] and 0.11 µM (≈ 0.0453 µg/mL) in test [2].

Turning to `O=C(Nc1ccc(OC(F)(F)F)cc1)O[C@@H]1COc2nc([N+](=O)[O-])cn2C1`, the MIC in test [1] is 2.7 µM (≈ 1.05 µg/mL); in test [2], 0.12 µM (≈ 0.0466 µg/mL). The Ratio in test [3] came to 4.

With `O=[N+]([O-])c1cn2c(n1)OC[C@@H](OCc1ccccc1OC(F)(F)F)C2`, the MIC in test [1] was 8.6 µM (≈ 3.09 µg/mL); in test [2], 1.8 µM (≈ 0.647 µg/mL).

For `O=[N+]([O-])c1cn2c(n1)OC[C@@H](OCc1cccc(OC(F)(F)F)c1)C2`, the MIC in test [1] worked out at 2.1 µM (≈ 0.754 µg/mL); in test [2], 0.36 µM (≈ 0.129 µg/mL).

With `O=[N+]([O-])c1cn2c(n1)OC[C@@H](NCc1ccc(OC(F)(F)F)cc1)C2`, the minimum inhibitory concentration (MIC) in test [1] is 5.3 µM (≈ 1.9 µg/mL); in test [2] it was 0.22 µM (≈ 0.0788 µg/mL).

Turning to `O=[N+]([O-])c1cn2c(n1)OC[C@@H](OCc1ccc(OC(F)(F)F)cc1)C2` [PRETOMANID], the figures for the MIC in test [1] and in test [2] were 2.6 µM (≈ 0.934 µg/mL) and 0.5 µM (≈ 0.18 µg/mL), respectively.
